The list is not random: actives were taken first. Their share in the collection is about 3.4%.
Mdm2 ligase inh: Mdm2 E3 ligase (human) inhibition; Q00987; cell-based MDM2 ubiquitination luciferase reporter, 2 h; 0 = plate control, 100 = twice control, blank-subtracted; signal enhancement, % at 5 µM; 0.11% of 210,000 active;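 active means signal enhancement of 30% or more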;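 further: luminescence tracks abundance of the self-degrading MDM2-luciferase fusion protein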
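system = mammalian cells stably expressing self-ubiquitinating, self-degrading MDM2 E3–luciferase fusion | quantity = 2000 cells per well seeded | incubation = 4 h cell settling then 2 h compound exposure, 37 °C | signal = SteadyLite luminescence, 15 min reagent step | benchmarks = plate control and blank wells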
KCC2 mod: KCC2 (human) Cl- transport modulation | AID 1456 | 2.2% of 190,000 active | B-score of Tl+ flux slope (higher = more flux/activation; lower = inhibition) at 10 µM | Q9H2X9 | KCC2 cells, thallium flux FluoZin-2 fluorescence;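 active means thallium flux slope and its plate-corrected score both differing from the plate sample mean at a set confidence after two filtering rounds, in either direction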;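 further: slope of fluorescence scaled to starting intensity during 10 to 20 s after thallium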
Redox H2O2 prof: compounds producing H2O2 with reducing agent – biochemical, NIH compound library profiling, artefact control for MLSCN library redox annotation, primary screen. DTT-dependent redox cycling H2O2, phenol red/HRP absorbance; 100% = 100 µM peroxide control, 0% = buffer. activation, % at 10 µM. 0.03% of 200,000 active. AID 878;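 active means activation of at least 50% relative to the plate's high and low controls in the primary single-dose screen; inactive means activation below 50%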;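 further: compound incubated with DTT at 0.8 mM final as the reducing agent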
ROMK primary: human ROMK K+ channel modulation, primary screen | P48048 | 2% of 130,000 active | AID 1918 | B-score at 10 µM | Tet-inducible ROMK, thallium flux fluorescence; actives lie on both sides;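 active means signal ratio slope over the read window, or its plate-corrected B-score, at least 3 SD from the plate mean, either direction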;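 further: B-score of the F/F0 ratio slope over 7 to 12 s after thallium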
PKD1 inh: PKD1 (human) kinase inhibition; Q15139; PKD1 kinase fluorescence polarization assay; inhibition, % (concentration not given with the values); 0.056% of 200,000 active; AID 797; in the data active means inhibition above about 50%
p97 inhibitor: blocks human p97 ATPase activity; recombinant p97 ATPase, Kinase-Glo ATP luminescence, 3 h; P55072; AID 1481; 0.42% of 220,000 active; inhibition, % at 8 µM; in the data active means inhibition above about 15%;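 further: 0% = DMSO vehicle and 100% = wells lacking enzyme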
Target sequence (P55072 whole entry, looked up): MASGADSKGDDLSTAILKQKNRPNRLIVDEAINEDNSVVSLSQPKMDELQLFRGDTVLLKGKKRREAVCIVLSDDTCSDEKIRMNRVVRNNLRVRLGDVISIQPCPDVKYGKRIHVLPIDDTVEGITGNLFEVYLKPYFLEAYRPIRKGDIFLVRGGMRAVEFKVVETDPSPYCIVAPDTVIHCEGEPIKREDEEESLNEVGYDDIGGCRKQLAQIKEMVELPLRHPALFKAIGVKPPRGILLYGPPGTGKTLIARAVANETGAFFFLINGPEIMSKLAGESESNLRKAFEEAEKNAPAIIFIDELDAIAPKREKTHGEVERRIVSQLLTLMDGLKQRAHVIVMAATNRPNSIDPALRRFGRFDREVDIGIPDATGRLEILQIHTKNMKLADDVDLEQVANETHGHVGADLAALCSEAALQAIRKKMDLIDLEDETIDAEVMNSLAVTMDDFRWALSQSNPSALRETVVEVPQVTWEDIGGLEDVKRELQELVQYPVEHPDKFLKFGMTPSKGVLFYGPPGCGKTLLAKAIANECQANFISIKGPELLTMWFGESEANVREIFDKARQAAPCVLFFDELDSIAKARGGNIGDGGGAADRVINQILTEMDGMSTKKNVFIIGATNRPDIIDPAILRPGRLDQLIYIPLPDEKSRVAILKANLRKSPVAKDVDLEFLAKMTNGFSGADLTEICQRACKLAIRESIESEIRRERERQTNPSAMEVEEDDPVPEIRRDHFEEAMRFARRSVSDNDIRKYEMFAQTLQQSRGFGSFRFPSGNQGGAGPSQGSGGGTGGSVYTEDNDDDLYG
KCC2 secondary: confirmation of human KCC2 transport modulators; shares compounds with KCC2 mod; HEK293-KCC2, thallium flux, FluoZin2 fluorescence; hits give high values; normalised thallium flux (F/F0 slope) at 10 µM; 15% of 3,700 active;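 active means thallium flux slope above the same plate's solvent-only control mean plus 3 SD; inconclusive means the two replicate wells disagree; inactive means no significant difference from solvent-only control wells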
KCC2 bumet counter: thallium flux persisting under bumetanide in KCC2 cells, counter-screen secondary assay | shares compounds with KCC2 mod | normalized thallium flux at 10 µM | HEK293-KCC2 + bumetanide/ouabain, thallium flux FluoZin2; hits give high values | 49% of 3,700 active | AID 1714;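 active means thallium entry rate above the same plate's blocked-transporter control wells by more than 3 SD; inconclusive means the two repeat wells disagree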;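 further: raw slope of fluorescence over initial fluorescence between 10 and 20 s after thallium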
KCC2 sec2: KCC2 (human) modulation, second secondary assay. shares compounds with KCC2 mod. HEK293-KCC2, thallium flux FluoZin2 fluorescence; actives lie on both sides; F/F0 rise rate, 10–20 s post-thallium. normalized thallium flux at 10 µM. 23% of 3,700 active. AID 1715;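 active means thallium flux slope more than 3 SD above or below the plate's solvent-only control mean, mostly below; inconclusive means the two repeat wells disagreed; inactive means no significant shift from solvent-only controls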;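 further: raw slope with 0.1% DMSO as baseline and bumetanide as block control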
HEK counter1: counter-screen for KCC2 modulators: effect in parental HEK293 cells; shares compounds with KCC2 mod; thallium flux FluoZin2, ouabain; baseline-ratio fluorescence slope, 10–20 s after thallium; thallium flux rate (normalised fluorescence) at 10 µM; 46% of 3,700 active;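 active means thallium flux rate significantly above the same plate's solvent-only control wells, beyond their mean plus 3 SD; inconclusive means the two replicate wells gave conflicting results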
KCC2 ouabain: modulates human KCC2 on retest with ouabain | raw Tl+ flux slope (below DMSO = inhibition, above = activation) at 10 µM | HEK293-KCC2, thallium flux FluoZin2 fluorescence; bidirectional: low = inhibitor, high = activator | shares compounds with KCC2 mod | 48% of 3,700 active;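 active means thallium flux slope beyond 3 SD from same-plate DMSO control mean in most replicates, usually higher, sometimes lower; inconclusive means repeat tests gave conflicting results; inactive means no significant difference from controls in most replicates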;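 further: slope of initial-normalized fluorescence between seconds 10 and 20 after thallium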
HEK counter2: parental HEK flux effect, counter-screen 2. shares compounds with KCC2 mod. HEK293 parental, thallium flux FluoZin-2 fluorescence slope. thallium flux slope at 10 µM. 33% of 3,700 active;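 active means thallium flux slope above the same plate's solvent-control mean plus 3 SD in both duplicate wells; inconclusive means duplicate wells that disagreed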;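 further: run without ouabain in cells lacking the KCC2 cotransporter; slope of fluorescence scaled to its starting value between 10 and 20 s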
Active calls of the source: *; ? = inconclusive; . = no result shown.

SMILES	Mdm2 ligase inh	KCC2 mod	Redox H2O2 prof	ROMK primary	PKD1 inh	p97 inhibitor	KCC2 secondary	KCC2 bumet counter	KCC2 sec2	HEK counter1	KCC2 ouabain	HEK counter2
CCOC(=O)C(O)(NC(=O)c1cccnc1)C(F)(F)F (centres undefined)	-14.3	0.613	3.2	.	-4.1	-2.5	.	.	.	.	.	.
FC(F)(F)c1ccc(Cl)c(NC(=S)N/N=C/c2ccccc2Cl)c1	-11.1	5.44*	.	.	.	0.9	0.01	0.034*	0.0306	0.01*	?	0.00983
Cc1cccc(C)c1NC(=O)C[n+]1cc(-c2ccccc2)n2c1CCC2	-10.8	0.0277	.	.	.	2.7	.	.	.	.	.	.
Cc1ccc(/C=C(\CCC(=O)O)c2nc3ccccc3s2)cc1[N+](=O)[O-]	3.9	-6.9*	0.1	0.323	-11.7	0.3	0.00567	0.00477	0.0216*	0.00583*	0.01*	?
Cc1ccc(N2CC(C(=O)N3CCCc4ccccc43)CC2=O)cc1 (centres undefined)	-20.7	.	-0.7	.	-2.3	-7.7	.	.	.	.	.	.
Oc1[nH]c2ccc(Br)cc2c1N=NC(=S)NCC1CCCO1 (centres undefined)	1.2	34.9*	.	0.377	.	4.9	0.0138*	0.0483*	0.0338	?	0.0364*	0.0178*
Cc1cc(S(=O)(=O)N(C)CCc2ccccc2)ccc1-n1cnnn1	-22.4	-4.61*	-2.3	.	-5.5	2.3	0.00819	0.00474	0.0241*	0.00739	0.0158*	0.01
CCCn1c(SCC(=O)N2CCCCC2)nnc1-c1ccco1	-26.6	5.59*	-0.3	.	-4.8	9.3	0.00843	0.00613	0.0324	0.00737	0.0217	0.00971
Cc1cccc(NC(=O)C2(C)CC3c4ccccc4C2c2ccccc23)c1C (centres undefined)	-7.9	-0.0734	0.3	.	-7.6	2.8	.	.	.	.	.	.
Cc1noc(C)c1CN1C(=O)NC2(CCc3ccccc3C2)C1=O (centres undefined)	-19.6	0.119	1.7	.	-2.9	3.7	0.00971	0.00685	0.0336	0.00737	0.0217	0.01
O=C(Cn1nc(-c2ccccc2F)ccc1=O)NCc1ccc2c(c1)OCO2	-15.8	-3.88*	0.4	.	3.8	-0.8	?	0.00513	?	0.0077	0.0136	0.0104
Cc1ccc(Cn2c(=N)c(C(=O)NCc3ccco3)cc3c(=O)n4ccccc4nc32)cc1	-9.2	5.69*	0.3	.	-1.7	5.0	0.00528	?	?	0.00548*	0.0181	0.00975
COc1ccc(C(=O)Nc2cccc(/C=C(\CCC(=O)O)c3nc4ccccc4s3)c2)cc1	.	-3.8*	.	.	.	5.9	0.005	?	0.0241*	0.00682	0.0131*	?
O=C1NC(=S)N(c2cccc(Cl)c2)C12CCCCC2	-13.4	4.64*	0.4	0.00847	-1.0	-4.9	0.00712	0.0106*	0.0294	0.0134*	0.0204	0.0121*
Cc1ccccc1-n1nnnc1SCc1ncc(-c2ccccc2)o1	-12.0	-3.37*	-0.4	.	8.3	-10.1	0.00677	0.00385	?	?	0.0164	0.0103
CCCCCCCC[n+]1c(C)n(-c2ccccc2)c2ccc(NC(C)=O)cc21	-6.9	0.291	-2.0	-1.55	-3.0	-1.0	.	.	.	.	.	.
Cc1cc(Cl)ccc1OCc1n[nH]c(=S)n1C1CCCCC1	-4.4	15.6*	2.0	.	-6.4	0.8	0.0072	0.0409*	0.0488*	0.0403*	0.0365*	0.0312*
COCCN(C(=O)CSc1nc2ccccc2c(=O)n1CC(C)C)c1c(N)n(Cc2ccccc2)c(=O)[nH]c1=O	-2.5	13.4*	-0.5	-0.0977	-3.2	1.7	0.0118*	0.0539*	0.0375	0.024*	0.05*	0.016*
CCCCC(CCC(=O)O)(C(=O)OCC)c1csc(Nc2ccccc2)n1 (centres undefined)	-7.1	-3.9*	-0.3	-1.01	0.2	1.2	0.00774	0.00652	0.0343	0.00659	0.0165*	0.0103
CCCCOc1ccc(C(=O)NCC(=O)NCC(=O)OCC)cc1	-16.0	-0.478	-1.4	0.827	-3.9	2.4	.	.	.	.	.	.
O=C(Cc1ccccc1[N+](=O)[O-])Nc1ccc2c(c1)OCO2	-10.2	0.29	-1.0	-1.44	-10.3	-3.5	.	.	.	.	.	.
CCc1ccc(NC(=O)CCn2c(=O)oc3ccccc32)cc1	1.5	.	-0.3	0.0744	-5.5	-0.7	0.0072	0.00401	0.0277	0.00711	?	0.0095
O=C(CCSc1ccccc1)NCCSCc1ccccc1	-7.0	-3.53*	0.4	.	-6.3	-1.8	?	0.00387	0.0215*	?	0.0133*	?
NC(=O)/C(=N\OC(=O)c1ccco1)c1nc(-c2ccc(Br)cc2)cs1	-7.0	3.75*	0.8	.	-8.4	-4.0	0.00748	0.0129*	0.0252*	0.0111*	0.0184	0.00872
Cc1cc(-c2n[nH]c(=S)n2/N=C/C(Cl)=C/c2ccccc2)n[nH]1	-10.9	4.88*	0.5	.	4.5	1.5	0.00932	0.0131*	0.0365	?	0.0197	0.0109
SMILES	Mdm2 ligase inh	KCC2 mod	Redox H2O2 prof	ROMK primary	PKD1 inh	p97 inhibitor	KCC2 secondary	KCC2 bumet counter	KCC2 sec2	HEK counter1	KCC2 ouabain	HEK counter2
COc1ccc(NC(=O)c2sc3nc(-c4cccnc4)ccc3c2N)cc1OC	-13.4	-0.262	.	.	.	3.4	.	.	.	.	.	.
CSc1nc(SCCO)c2sc3nc(-c4ccco4)c4c(c3c2n1)CC(C)(C)OC4	-40.0	.	-1.0	0.446	10.6	7.1	.	.	.	.	.	.
C/C(=N/OC(=O)c1c(-c2c(Cl)cccc2Cl)noc1C)c1cnccn1	-17.5	-2.88	0.1	-0.108	-4.6	-3.4	.	.	.	.	.	.
CCCCCCC(=O)NNC(=O)c1c(O)c2ccccc2n(CC)c1=O	5.8	5.59*	-0.5	-0.0403	5.7	4.5	0.00641	0.0168*	0.0337	0.0166*	0.0248*	0.0158*
CCC(C)c1ccc(NC(=S)Nc2ccc(OC)cc2)cc1 (centres undefined)	-6.1	-0.719	-0.5	.	-2.6	-3.4	.	.	.	.	.	.
CCOc1ccccc1NC(=O)CN(Cc1ccccc1)S(C)(=O)=O	-6.8	0.503	-0.5	.	6.7	-3.8	.	.	.	.	.	.
CC(C)Cn1c(-c2ccc(Br)o2)n[nH]c1=S	11.3	12.1*	0.1	-0.159	-4.4	2.4	0.0176*	0.0398*	0.0344	0.0185*	0.0319*	0.0123*
CCC(C)NC(=O)CC(NS(=O)(=O)c1ccc(Cl)cc1)c1ccco1 (centres undefined)	-0.7	-1.14	3.2	.	-0.9	-2.0	.	.	.	.	.	.

Compound activity (PubChem BioAssay)
